Source: ChEMBL document CHEMBL4033667, “Design, synthesis, and identification of a novel napthalamide-isoselenocyanate compound NISC-6 as a dual Topoisomerase-IIα and Akt pathway inhibitor, and evaluation of its anti-melanoma activity” (Eur J Med Chem, 2017)

Key:
Assay type in all cases: functional, cell-based
[1] = test system: CHL-1; assay: Antiproliferative activity against human CHL-1 cells harboring wild type BRAF after 72 hrs by MTT assay; details: CHL-1, 72 h
In short: (§1)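 MTT viability in melanoma lines grown in DMEM with 10% FBS and pen/strep at 37 °C, 5% CO2. 3000 cells/well, settled overnight, then exposed to compound (0 to 50 µM) in triplicate for 24, 48 or 72 h. MTT (5.0 mg/mL solution) added 3 h before termination. IC50 from non-linear regression (variable slope), mean ± SD.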

[2] = Antiproliferative activity against human A375M cells harboring BRAF V600E mutant after 24 hrs by MTT assay; in short: as §1
[3] = Antiproliferative activity against human A375M cells harboring BRAF V600E mutant after 48 hrs by MTT assay; in short: as §1
[4] = test system: CHL-1; assay: Antiproliferative activity against human CHL-1 cells harboring wild type BRAF after 24 hrs by MTT assay; details: CHL-1, 24 h; in short: as §1
[5] = test system: CHL-1; assay: Antiproliferative activity against human CHL-1 cells harboring wild type BRAF after 48 hrs by MTT assay; details: CHL-1, 48 h; in short: as §1
[6] = test system: UACC-903; assay: Antiproliferative activity against human UACC-903 cells harboring BRAF V600E mutant after 48 hrs by MTT assay; details: UACC-903, 48 h; in short: as §1
[7] = test system: UACC-903; assay: Antiproliferative activity against human UACC-903 cells harboring BRAF V600E mutant after 72 hrs by MTT assay; details: UACC-903, 72 h; in short: as §1
[8] = Antiproliferative activity against human 1205 Lu cells harboring BRAF V600E mutant after 24 hrs by MTT assay; in short: as §1
[9] = Antiproliferative activity against human A375M cells harboring BRAF V600E mutant after 72 hrs by MTT assay; in short: as §1
[10] = Antiproliferative activity against human 1205 Lu cells harboring BRAF V600E mutant after 48 hrs by MTT assay; in short: as §1
[11] = test system: UACC-903; assay: Antiproliferative activity against human UACC-903 cells harboring BRAF V600E mutant after 24 hrs by MTT assay; details: UACC-903, 24 h; in short: as §1
[12] = Antiproliferative activity against human 1205 Lu cells harboring BRAF V600E mutant after 72 hrs by MTT assay; in short: as §1

For `O=C1c2cccc3cccc(c23)C(=O)N1CCN=C=[Se]`, the IC50 [1] was 7.6 µM, the IC50 [2] was 9.7 µM and the IC50 [3] was 7.8 µM. For the same compound, the IC50 [4] was 6.3 µM, the IC50 [5] was 6.8 µM and the IC50 [6] was 5.5 µM. It also gave an IC50 [7] of 5.9 µM, an IC50 [8] of 11 µM and an IC50 [9] of 8 µM. The IC50 [10] was 10.7 µM, the IC50 [11] was 6.3 µM and the IC50 [12] was 9.4 µM.

For `N=C(N)[Se]CCN1C(=O)c2cccc3cccc(c23)C1=O`, the IC50 [1] was 5.1 µM, the IC50 [2] was over 50 µM and the IC50 [3] was 17.9 µM. The IC50 [4] was 17.9 µM, the IC50 [5] was 5.2 µM and the IC50 [6] was 12.8 µM. It also gave an IC50 [7] of 12.1 µM, an IC50 [8] of 46.8 µM and an IC50 [9] of 28.7 µM. For the same compound, the IC50 [10] was 11.5 µM, the IC50 [11] was 46.8 µM and the IC50 [12] was 8.2 µM.
